Hits are enriched below; roughly 3.7% of the tested compounds scored in any of these assays.
KCNQ1 act: human KCNQ1 channel potentiation or activation; CHO-K1 KCNQ1, thallium flux FluxOR fluorescence; hits give high values; B-score at 10 µM; 310,000 compounds, 0.35% hits; AID 2648; P51787;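 active = fluorescence ratio B-score, a plate-corrected score, at least three library SD, with initial intensity B-score within 5 SD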
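assay system = CHO-K1 cells stably expressing KCNQ1 | medium = assay buffer, equal DMSO in all wells | timing = 37 °C overnight plating, 90-min dark dye load, 20-min compound pretreatment | measured by = kinetic FluxOR thallium fluorescence, 10-s 1-Hz baseline, 110-s post-stimulus read | measure = fluorescence change relative to baseline, converted to B score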
KCNQ1 block: inhibitors of human KCNQ1 potassium channel | P51787 | CHO-K1 KCNQ1, FluxOR thallium flux fluorescence; hits give high values | B-score at 10 µM | 310,000 compounds, 1.3% hits;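 active = compounds whose thallium flux B-score, printed positive for inhibition, exceeds three library SD while starting fluorescence stays within three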;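 also: channel opened by potassium depolarization with thallium stimulus after 20 min compound exposure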
KCNK9 inh: human KCNK9 channel inhibition; HEK293 KCNK9, FluxOR thallium flux fluorescence; hits give low values; B-score at 10 µM; 310,000 compounds, 1.2% hits;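 active = ratio B-score over 3 SD below the library mean, with starting fluorescence within 5 SD of its mean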;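 also: negative B-score means less thallium flux so channel inhibition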
KCNK3 block: human KCNK3 channel inhibition, primary screen; O14649; CHO-KCNK3 thallium flux, FluxOR fluorescence; hits give low values; B-score at 10 µM; 340,000 compounds, 0.84% hits; AID 602410;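 active = B-score under library mean minus 4 SD, starting fluorescence ratio at most library mean plus 5 SD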;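 also: more negative B-score means stronger inhibition of thallium flux through KCNK3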
Target sequence (O14649 whole entry, looked up): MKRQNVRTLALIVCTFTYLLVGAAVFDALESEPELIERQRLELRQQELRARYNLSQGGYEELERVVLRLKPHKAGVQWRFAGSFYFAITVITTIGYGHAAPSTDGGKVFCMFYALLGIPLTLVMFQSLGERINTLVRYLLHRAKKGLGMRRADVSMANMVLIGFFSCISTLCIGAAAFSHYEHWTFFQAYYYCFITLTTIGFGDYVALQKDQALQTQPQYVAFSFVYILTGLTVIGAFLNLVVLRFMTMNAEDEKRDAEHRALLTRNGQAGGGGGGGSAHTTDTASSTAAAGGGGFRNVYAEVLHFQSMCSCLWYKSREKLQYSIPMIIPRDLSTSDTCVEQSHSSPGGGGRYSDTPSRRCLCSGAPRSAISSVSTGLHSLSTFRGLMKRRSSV
Kir21 inh: inhibitors of mouse Kir2.1 inward-rectifier potassium channel; 310,000 compounds, 0.85% hits; P35561; HEK293-Kir2.1, FluxOR thallium flux fluorescence; hits give low values; B-score at 10 µM;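 active = fluorescence ratio B-score at or below minus 3 SD of library scores, with starting-brightness B-score within 2 SD, cut at about -4.2 in these data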;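 also: channel flux triggered by added potassium and thallium sulfate stimulus; B-score of peak minus minimum fluorescence over baseline after thallium stimulus; more negative B-score means stronger Kir2.1 block with less thallium influx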
hERG rescue: compounds protecting human hERG from proarrhythmic drug block. Q12809. CHO-hERG, FluxOR thallium flux, dofetilide IC70 present. activation (rescue from dofetilide block), less the hit threshold, % at 10 µM. 310,000 compounds, 0.51% hits. AID 1511;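 active = activation above the mean of controls blocked by dofetilide plus 5 SD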;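 also: thallium influx through hERG after potassium depolarization seen as dye fluorescence rise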
* hit, by the source's call.

Cc1ccc(Nc2nc(-c3cccs3)cs2)nc1 was read as KCNQ1 act inactive, KCNQ1 block inactive, KCNK9 inh inactive, KCNK3 block inactive, Kir21 inh 0.51 and hERG rescue 6.1*.
Screening OCCN1CCOCCOc2ccccc2OCCOCC1 returned KCNQ1 act inactive, KCNQ1 block inactive, KCNK9 inh inactive, KCNK3 block inactive, Kir21 inh -0.17 and hERG rescue -4.9.
Cc1cccc(C(=O)N=c2c(C#N)cc3c(=O)n4cccc(C)c4nc3n2Cc2ccco2)c1 was read as KCNQ1 act inactive, KCNQ1 block 7*, KCNK9 inh inactive, KCNK3 block inactive, Kir21 inh -1.06 and hERG rescue -16.6.
Screening CN(C)S(=O)(=O)c1ccc(Cl)c(C(=O)NNC(=O)c2ccc3c(c2)OCO3)c1 returned KCNK3 block inactive.
O=c1ccc(N=Nc2ccccc2)ccc1O was read as KCNQ1 act 79*, KCNQ1 block inactive, KCNK9 inh inactive, KCNK3 block inactive, Kir21 inh -0.04 and hERG rescue 48.7*.
Screening CC(=O)OCc1nc2ccccc2s1 returned KCNQ1 act inactive, KCNQ1 block inactive, KCNK9 inh inactive, KCNK3 block inactive, Kir21 inh 0.8 and hERG rescue -5.6.
Screening CC1(C)CC(c2nc(-c3ccc([N+](=O)[O-])cc3)cs2)CCO1 (stereo unspecified) returned KCNQ1 act inactive, KCNQ1 block 7*, KCNK9 inh inactive, KCNK3 block inactive, Kir21 inh -1.18 and hERG rescue -22.1.
C=CCn1c(SCc2cccc3ccccc23)nnc1-c1cccnc1 was read as KCNQ1 act inactive, KCNQ1 block inactive, KCNK9 inh inactive, KCNK3 block inactive, Kir21 inh -6.44* and hERG rescue -15.4.
For CCOC(=O)c1ccc2c(c1)n(CC)c(/C=C/Nc1ccccc1)[n+]2CC the results were KCNQ1 act inactive, KCNQ1 block 13*, KCNK9 inh inactive, KCNK3 block inactive, Kir21 inh -0.22 and hERG rescue -24.9.
Screening O=C(NC1CCCC1)c1sc(=S)n2c1[nH]c(=O)c1ccccc12 returned KCNQ1 act inactive, KCNQ1 block inactive, KCNK9 inh inactive, KCNK3 block inactive, Kir21 inh -2.64 and hERG rescue -9.8.
Screening O=C(Nc1ccccc1Cl)C1C2CCC3C(CCC21)C3(Cl)Cl (stereo unspecified) returned KCNQ1 act inactive, KCNQ1 block inactive, KCNK9 inh inactive, KCNK3 block inactive, Kir21 inh 0.24 and hERG rescue -2.6.
For Cc1ccc2c(c1)C1CN(C)CCC1N2S(=O)(=O)c1ccccc1F (stereo unspecified) the results were KCNK3 block inactive.
`COc1ccc2[nH]cc(CCNC(=O)c3ccco3)c2c1` gave KCNK3 block inactive.
Screening OC(CSc1ccccc1)CN1CCN(c2ccccc2)CC1 (stereo unspecified) returned KCNK3 block inactive.
`Cc1ccc(S(=O)(=O)N2C[C@@H]3[C@H]4CC[C@H](C4)[C@@H]3[C@@H](C)[C@@H]2c2ccn([Si](C(C)C)(C(C)C)C(C)C)c2)cc1` gave KCNK3 block inactive.
Screening O=Cc1c(N2CCN(CCO)CC2)nc2ccccn2c1=O returned KCNQ1 act inactive, KCNQ1 block 13*, KCNK9 inh inactive, KCNK3 block inactive, Kir21 inh -3.27 and hERG rescue -15.8.
Screening O=C1C2C3c4ccccc4C(c4ccccc43)C2c2nc3ccccc3n21 (stereo unspecified) returned KCNQ1 act inactive, KCNQ1 block inactive, KCNK9 inh -7.7*, KCNK3 block inactive, Kir21 inh 1.86 and hERG rescue -3.5.
NNC(=O)c1cc2c(N3CCC(Cc4ccccc4)CC3)ncnc2s1 was read as KCNQ1 act inactive, KCNQ1 block 6*, KCNK9 inh inactive, KCNK3 block inactive, Kir21 inh 0.99 and hERG rescue -21.5.
`Cc1cc(Cl)ccc1NC(=O)CCC(=O)N/N=C/c1cc([N+](=O)[O-])ccc1O` gave KCNQ1 act inactive, KCNQ1 block inactive, KCNK9 inh inactive, KCNK3 block inactive, Kir21 inh 1.71 and hERG rescue -10.4.
`Nc1ccc(S(=O)(=O)Nc2nccs2)cc1N=Nc1ccccc1[N+](=O)[O-]` gave KCNK3 block inactive.
Screening CCNC(=S)N=Nc1c(O)n(Cc2ccc(Cl)cc2)c2ccccc12 returned KCNQ1 act 18*, KCNQ1 block inactive, KCNK9 inh inactive, KCNK3 block inactive, Kir21 inh 0.27 and hERG rescue 0.8.
Screening CCN1CCN(c2oc(-c3ccccc3C)nc2S(=O)(=O)c2ccccc2)CC1 returned KCNK3 block inactive.
`CCc1ccc(N2C(=O)C(Cl)=C(N3CCOCC3)C2=O)cc1` gave KCNQ1 act inactive, KCNQ1 block inactive, KCNK9 inh inactive, KCNK3 block inactive, Kir21 inh -0.83 and hERG rescue -7.6.
Screening CC(C)(C)c1ccccc1NC(=O)c1c(O)c2cccc3c2n(c1=O)CC3 returned KCNQ1 act inactive, KCNQ1 block 7*, KCNK9 inh inactive, Kir21 inh -0.51 and hERG rescue -6.2.
`Fc1ccc(CN2CCC(Cc3ccccc3)CC2)cc1F` gave KCNQ1 act inactive, KCNQ1 block inactive, KCNK9 inh inactive, KCNK3 block inactive, Kir21 inh -1.48 and hERG rescue -8.7.
For CCN1CCCC1CNC(=O)c1[nH]c2ccc(OC)cc2c1C (stereo unspecified) the results were KCNQ1 act inactive, KCNQ1 block inactive, KCNK9 inh inactive, KCNK3 block inactive, Kir21 inh 0.02 and hERG rescue -3.5.
For CC1CCCN(S(=O)(=O)c2ccc(CN3C(=O)c4cccnc4C3=O)cc2)C1 (stereo unspecified) the results were KCNQ1 act inactive, KCNQ1 block inactive, KCNK9 inh inactive, KCNK3 block inactive, Kir21 inh -0.11 and hERG rescue -5.0.
Screening FC(F)Sc1ccc(NC(=S)NC(c2ccccc2)c2ccccc2)cc1 returned KCNQ1 act inactive, KCNQ1 block 11*, KCNK9 inh inactive, KCNK3 block inactive, Kir21 inh -0.05 and hERG rescue -43.5.
`CC1=CCC(C(=O)O)C(C(=O)Nc2ccc(-c3nc4ccc(C)cc4s3)cc2)C1` (stereo unspecified) gave KCNQ1 act inactive, KCNQ1 block inactive, KCNK9 inh inactive, KCNK3 block inactive, Kir21 inh -1.31 and hERG rescue -17.9.
COc1ccc(Cl)cc1NC(=O)CN1CCN(S(=O)(=O)N2CCCCC2)CC1 was read as KCNQ1 act inactive, KCNQ1 block inactive, KCNK9 inh inactive, KCNK3 block inactive, Kir21 inh 0.87 and hERG rescue -3.5.

Assay outcomes deposited in PubChem by Johns Hopkins Ion Channel Center.
